Compound activity deposited in PubChem by The Scripps Research Institute Molecular Screening Center.
This is a sample that favours compounds with a hit; in the whole collection about 3% have one here.
HTR1E agonist: 5-HT1E (human) receptor agonism; CHO 5-HT1E Ga15 NFAT-bla reporter, FRET; 0% DMSO wells, 100% control agonist wells; 65,000 tested, 0.69% active; activation, % at 6 µM; AID 574;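 active = activation above a set limit, the screen-wide mean activation plus 3 SD, cut at about 8.5% in these data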;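 note: 100% = positive control agonist at 1 µM giving full maximal response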
5-HT1A blocker: antagonists of human 5-HT1a serotonin receptor | inhibition, % at 10 µM | 62,000 tested, 0.68% active | P08908 | CHO 5-HT1a Ga15 NFAT-bla reporter, antagonist mode;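 active = inhibition above the mean of all tested compounds plus 3 SD, cut at about 43% in these data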;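 note: receptor stimulated by 5-CT agonist at 100 nM near EC80; beta-lactamase reporter measured by ratiometric fluorescence of a cleavable substrate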
Target sequence (P08908 whole entry, looked up): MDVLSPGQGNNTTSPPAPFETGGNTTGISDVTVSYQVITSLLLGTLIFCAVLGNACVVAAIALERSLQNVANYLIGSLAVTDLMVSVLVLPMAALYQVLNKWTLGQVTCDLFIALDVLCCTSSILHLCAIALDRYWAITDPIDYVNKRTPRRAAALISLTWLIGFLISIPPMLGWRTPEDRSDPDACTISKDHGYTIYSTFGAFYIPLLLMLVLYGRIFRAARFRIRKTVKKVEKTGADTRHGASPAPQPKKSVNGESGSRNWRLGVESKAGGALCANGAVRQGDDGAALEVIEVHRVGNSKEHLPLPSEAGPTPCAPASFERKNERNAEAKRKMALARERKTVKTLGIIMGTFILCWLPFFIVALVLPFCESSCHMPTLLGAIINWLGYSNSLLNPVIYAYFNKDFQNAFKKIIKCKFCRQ
5HT1a ag: activates the human 5-HT1a serotonin receptor | P08908 | activation, % at 10 µM | 65,000 tested, 0.56% active | CHO 5-HT1a Ga15 NFAT-bla reporter, FRET ratio; 0% basal, 100% maximal reference agonist | AID 567;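 active = activation above the screen-wide mean activation plus 3 SD, cut at about 19% in these data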;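 note: 0% = DMSO wells and 100% = 5-CT at EC100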
5HT1E antag: blocks the human 5-HT1E serotonin receptor. P28566. CHO 5-HT1E Ga15 NFAT-bla reporter, FRET, antagonist. inhibition, % at 6 µM. 65,000 tested, 0.99% active;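 active = inhibition above a set limit, the mean inhibition across every tested compound plus 3 SD, cut at about 29% in these data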;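 note: signal is the 460 over 535 nm emission ratio of beta-lactamase substrate; 0% = agonist plus DMSO wells and 100% = wells without agonist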
S1P3 ag: S1P3 (human) receptor agonism | 60,000 tested, 0.1% active | activation, % at 4.5 µM | AID 373 | S1P3 NFAT-BLA reporter cells, FRET ratio; relative to 1 µM S1P, basal subtracted;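 active = activation above the screen-wide mean plus 3 SD, cut at about 4.5% in these data, passing the limit was not always enough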
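Assay system: stable CHO line with human S1P3, Gα16, NFAT-BLA reporter; Detection: FRET β-lactamase substrate fluorescence, excitation 405 nm, 460/535 nm emission ratio, background-subtracted; Read-out: percent activation versus median 1 µM S1P response, basal-subtracted, per plate; Incubation: cells plated overnight, compound 4 h 37 °C, substrate 2 h RT.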
S1P1 ag-PAM: S1P1 (human) agonism or agonism potentiation; S1P1 CRE-bla cells, forskolin, beta-lactamase FRET, potentiator mode; S1P1 agonist co-added at EC20, 2 nM; 100% = saturating reference agonist, 0% = basal; P21453; AID 449; 56,000 tested, 0.57% active; activation, % at 9.5 µM;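 active = activation above a cutoff set at the mean activation of all tested compounds plus 3 SD, cut at about 54% in these data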;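 note: forskolin at 4 µM as EC80 and the EC20 agonist is SEW2871; 100% = SEW2871 at its EC100 plus forskolin at EC80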
An asterisk follows results filed as active; nt = no result shown.

SMILES	HTR1E agonist	5-HT1A blocker	5HT1a ag	5HT1E antag	S1P3 ag	S1P1 ag-PAM
CCCN=Cc1sc2ccc(OCC)cc2c1O	35*	26	-3	9	-2	-5
CCN1CCN(c2ccc(-n3c(C)nc4c(cnn4-c4ccccc4Cl)c3=O)cc2)CC1	-1	4	-2	6	0	1
COc1ccc(CC(=O)OCC(=O)Nc2c(C)n(C)n(-c3ccccc3)c2=O)cc1	0	2	-1	0	nt	nt
Cc1cc(/C=N/n2cnnc2)c(C)n1-c1ccc(OCc2ccc(F)cc2)cc1	1	21	-2	20	-2	142*
N=c1n(Cc2ccccc2)c2ccccc2n1CC(O)COc1ccccc1 (centres undefined)	0	22	20*	5	-1	-15
Clc1ccccc1OCc1nc(-c2ccncc2)no1	1	-10	-1	-3	-1	nt
Cc1c(O)c(CN2CCCCC2)cc2c3c(c(=O)oc12)CCC3	0	nt	3	2	-2	-8
OCCN1CCN(c2nc(-c3ccccc3)c3cc(Cl)ccc3n2)CC1	7	-20	18	6	4.6*	-41
CCOC(=O)N1CCN(C2=Nc3cccc4cccc2c34)CC1	1	-23	71*	3	0	1
O=C(NCc1cccs1)C1CCN(c2ccc(S(=O)(=O)N3CCOCC3)cc2Cl)CC1	0	27	1	40*	-2	16
Brc1ccccc1-c1nnc(CSc2nncn2-c2ccccc2)o1	0	-14	171*	-5	0	9
COc1ccc2c(c1)c(CCN1C(=O)c3ccccc3C1=O)cn2C(=O)c1ccco1	0	8	0	7	-1	-6
Nc1nc2ccccc2n1CCOc1ccccc1Cl	0	14	-1	7	-2	-8
COc1cc(CC(=O)NCc2ccc3c(c2)OCO3)cc(OC)c1OC	1	-2	0	0	0	13
O=C(O)C1CCCCC1C(=O)N1CC=C(c2ccccc2)CC1 (centres undefined)	22*	3	6	3	-1	12
CSc1ccccc1NS(=O)(=O)c1ccc2c(c1)OCCO2	0	4	-3	3	-1	-14
CCCSC1=C(C#N)C(c2ccc(OC)cc2)C2=C(CC(C)(C)CC2=O)N1 (centres undefined)	1	nt	-1	50*	0	-4
COC(=O)c1ccccc1NC(=O)NCc1ccc2c(c1)OCO2	-1	17	17	31*	0	6
Cc1noc(/C=C/N(C)C)c1S(=O)(=O)N1CCc2ccccc21	1	34	-3	0	0	72
COc1ccccc1CN1CC(C(=O)NCc2cccnc2)CC1=O (centres undefined)	-1	-11	1	0	0	-8
CCOc1ccc(-c2nnc3ccc(SCc4ccc(C(=O)OC)o4)nn23)cc1	0	-12	6	24	0	-26
O=C(NCc1ccco1)c1cccc2c1C(=O)N(C1CCCCC1)C2	1	14	2	30*	-2	-2
O=C(CSc1ccccc1)Nc1ccccc1N1CCOCC1	-1	-3	-4	9	0	-40
CCOc1ccccc1NC(=O)c1ccccc1-c1nc(-c2ccccc2)no1	1	46*	2	-14	-1	-4
O=C(COC(=O)C1CCCCC1)Nc1ccc(N2CCCCC2)cc1	0	-19	-2	-6	nt	nt
SMILES	HTR1E agonist	5-HT1A blocker	5HT1a ag	5HT1E antag	S1P3 ag	S1P1 ag-PAM
CCC(=O)Nc1nonc1-c1nc2ccccc2n1Cc1ccc(Cl)c(Cl)c1	0	-7	-5	2	-2	-7
CC(C(=O)NC1CCCC1)N(Cc1ccco1)C(=O)c1snc(C(=O)NC2CCCC2)c1N (centres undefined)	0	9	1	7	0	-3
N=c1n(CCN2CCOCC2)c2ccccc2n1CC(O)COc1ccccc1 (centres undefined)	0	1	-1	0	0	-27
CCCCNC(=O)c1ccccc1C(=O)NCCCC	-1	-5	0	3	0	nt
CCOc1ccc(N(CC(=O)Nc2ccccc2C)S(=O)(=O)c2c(C)noc2C)cc1	0	30	0	46*	-2	1
CC(Oc1ccccc1)C(=O)Nc1ccc(S(=O)(=O)NCC2CCCO2)cc1 (centres undefined)	0	-17	14	-10	-1	-15
CCNc1nc2c(c(=O)n(Cc3ccccc3)c(=O)n2C)n1Cc1ccccc1	0	0	37*	0	0	-14
Cc1ccc(CNc2cc(-c3nn4c(C)nnc4s3)ccc2C)s1	1	5	2	14	-1	-61
COc1ccc(S(=O)(=O)n2nc(OC(=O)c3ccccc3Br)cc2N)cc1	-1	18	-3	-2	0	40
O=C(Nc1ccccc1)Nc1ccccn1	-1	5	-2	-2	0	nt
Cn1cccc1C(=O)Nc1nc(-c2ccccn2)cs1	0	15	-1	2	1	6
c1ccc(-c2cccc(-c3ccccn3)n2)nc1	-2	59*	-2	45*	-2	-5
CCOC(=O)c1ccccc1NC(=O)c1cc(S(=O)(=O)N2CCOCC2)ccc1F	0	12	2	29*	-1	4
CCc1ccc(-c2nc(CN3CCCC(C(=O)NCCc4ccc(OC)c(OC)c4)C3)c(C)o2)cc1 (centres undefined)	2	-1	37*	-17	0	-14
Cc1sc2nc(CN(CCc3ccccc3)C(=O)c3ccco3)[nH]c(=O)c2c1C	-1	4	-2	2	0	0
CS(=O)(=O)c1ncc(Cl)c(C(=O)Nc2ccc(N3CCOCC3)cc2)n1	1	81*	-2	82*	1	-10
O=C(COC(=O)c1ccco1)Nc1cccc(Br)c1	0	6	0	7	nt	nt
Cc1ccc(CNC(=O)c2cc3c(=O)n4ccccc4nc3n(Cc3ccco3)c2=N)cc1	1	nt	4	5	4	-61
